Measured values as given in ChEMBL document CHEMBL3739400, “Penicyclones A-E, Antibacterial Polyketides from the Deep-Sea-Derived Fungus Penicillium sp. F23-2” (J Nat Prod, 2015).
Converted amounts (≈) assume the structure as drawn.

System: HeLa
Experiment: Cytotoxicity against human HeLa cells assessed as reduction in cell viability by MTT assay
Type: functional, cell-based
Conditions: not given
Procedure, shortened: (§1)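 Cytotoxicity was measured by MTT assay on HeLa (human cervical cancer) and BEL-7402 (human hepatocellular carcinoma) cell lines, with doxorubicin as the positive control.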

Row | Structure (SMILES) | IC50 [µM]
1 | COC(=O)[C@H](C)CC[C@@]1(O)C(=O)C=C(C)[C@@H](O)[C@H]1O | > 50
2 | CC1=CC(=O)[C@](O)(CC[C@@H](C)C(=O)O)[C@H](O)[C@@H]1O | > 50
3 | CC1=CC(=O)[C@]2(C/C=C(\C)CCC(=O)O)O[C@@H]2[C@@H]1O | > 50
4 | CC1=CC(=O)[C@]2(CC/C(C)=C/CC(=O)O)O[C@@H]2[C@@H]1O | > 50
5 | CC1=CC(=O)[C@]2(CC[C@@H](C)C(=O)O2)[C@H](O)[C@@H]1O | > 50

System: Staphylococcus aureus
Experiment: Antibacterial activity against Staphylococcus aureus ATCC 6538 assessed as growth inhibition after 24 hrs by broth microdilution method
Type: functional
Conditions: ATCC 6538, 24 h
Procedure, shortened: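 Broth microdilution assay against Staphylococcus aureus, with penicillin G as the positive control.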

Row | Structure (SMILES) | MIC [µg/mL]
6 | COC(=O)[C@H](C)CC[C@@]1(O)C(=O)C=C(C)[C@@H](O)[C@H]1O | 0.9 (≈ 3.31 µM)
7 | CC1=CC(=O)[C@](O)(CC[C@@H](C)C(=O)O)[C@H](O)[C@@H]1O | 1 (≈ 3.87 µM)
8 | CC1=CC(=O)[C@]2(CC[C@@H](C)C(=O)O2)[C@H](O)[C@@H]1O | 0.3 (≈ 1.25 µM)

Now from value to compound:

Row | MIC [µg/mL] | Structure (SMILES)
9 | 0.5 (≈ 1.88 µM) | CC1=CC(=O)[C@]2(C/C=C(\C)CCC(=O)O)O[C@@H]2[C@@H]1O
10 | 0.8 (≈ 3 µM) | CC1=CC(=O)[C@]2(CC/C(C)=C/CC(=O)O)O[C@@H]2[C@@H]1O

System: A549
Experiment: Cytotoxicity against human A549 cells assessed as reduction in cell viability by sulforhodamine B assay
Type: functional, cell-based
Conditions: not given

Row | Structure (SMILES) | IC50 [µM]
11 | COC(=O)[C@H](C)CC[C@@]1(O)C(=O)C=C(C)[C@@H](O)[C@H]1O | > 50
12 | CC1=CC(=O)[C@](O)(CC[C@@H](C)C(=O)O)[C@H](O)[C@@H]1O | > 50
13 | CC1=CC(=O)[C@]2(C/C=C(\C)CCC(=O)O)O[C@@H]2[C@@H]1O | > 50
14 | CC1=CC(=O)[C@]2(CC/C(C)=C/CC(=O)O)O[C@@H]2[C@@H]1O | > 50
15 | CC1=CC(=O)[C@]2(CC[C@@H](C)C(=O)O2)[C@H](O)[C@@H]1O | > 50

System: HEK293
Experiment: Cytotoxicity against HEK293 cells assessed as reduction in cell viability by sulforhodamine B assay
Type: cell-based
Conditions: Homo sapiens

Row | Structure (SMILES) | IC50 [µM]
16 | COC(=O)[C@H](C)CC[C@@]1(O)C(=O)C=C(C)[C@@H](O)[C@H]1O | > 50
17 | CC1=CC(=O)[C@](O)(CC[C@@H](C)C(=O)O)[C@H](O)[C@@H]1O | > 50
18 | CC1=CC(=O)[C@]2(C/C=C(\C)CCC(=O)O)O[C@@H]2[C@@H]1O | > 50
19 | CC1=CC(=O)[C@]2(CC/C(C)=C/CC(=O)O)O[C@@H]2[C@@H]1O | > 50
20 | CC1=CC(=O)[C@]2(CC[C@@H](C)C(=O)O2)[C@H](O)[C@@H]1O | > 50

System: not listed separately
Experiment: Cytotoxicity against human HCT116 cells assessed as reduction in cell viability by sulforhodamine B assay
Type: functional, cell-based
Conditions: HCT-116

Row | Structure (SMILES) | IC50 [µM]
21 | COC(=O)[C@H](C)CC[C@@]1(O)C(=O)C=C(C)[C@@H](O)[C@H]1O | > 50
22 | CC1=CC(=O)[C@](O)(CC[C@@H](C)C(=O)O)[C@H](O)[C@@H]1O | > 50
23 | CC1=CC(=O)[C@]2(C/C=C(\C)CCC(=O)O)O[C@@H]2[C@@H]1O | > 50
24 | CC1=CC(=O)[C@]2(CC/C(C)=C/CC(=O)O)O[C@@H]2[C@@H]1O | > 50
25 | CC1=CC(=O)[C@]2(CC[C@@H](C)C(=O)O2)[C@H](O)[C@@H]1O | > 50

System: not listed separately
Experiment: Cytotoxicity against human Bel7402 cells assessed as reduction in cell viability by MTT assay
Type: functional, cell-based
Conditions: Bel-7402
Procedure, shortened: as §1

Row | Structure (SMILES) | IC50 [µM]
26 | COC(=O)[C@H](C)CC[C@@]1(O)C(=O)C=C(C)[C@@H](O)[C@H]1O | > 50
27 | CC1=CC(=O)[C@](O)(CC[C@@H](C)C(=O)O)[C@H](O)[C@@H]1O | > 50
28 | CC1=CC(=O)[C@]2(C/C=C(\C)CCC(=O)O)O[C@@H]2[C@@H]1O | > 50
29 | CC1=CC(=O)[C@]2(CC/C(C)=C/CC(=O)O)O[C@@H]2[C@@H]1O | > 50
30 | CC1=CC(=O)[C@]2(CC[C@@H](C)C(=O)O2)[C@H](O)[C@@H]1O | > 50
